PMC5050072 (Clinical cancer research : an official journal of the …, 2016)

Legend:
[1] = tested on: Notch intracellular domain (NICD); experiment: NICD immunohistochemistry of tumor cells in matched glioblastoma tissue; type: in vivo, human; conditions: after presurgical 7-day treatment; before 21.9 ± 5.4 %; n=6
Method in brief: (§1)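 Tumor sections taken before and after 7 days of daily test compound were immunostained; the last dose was given 2–3 h before resection. NICD used an anti-NICD antibody. At least 1,000 cells counted per marker, with morphometry by image analysis. Ki-67 values were also grouped by patient survival (n=7). Mean±SEM; unpaired Student's t-tests.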

[2] = tested on: tumor blood perfusion and vascular permeability; experiment: DCE-perfusion MRI before and after 7 days of RO4929097; type: in vivo, human; conditions: after 7 days of RO4929097
Method in brief: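 Dynamic contrast-enhanced perfusion MRI in glioma patients before and after 7 days of daily test compound given before resection. Read-outs were relative fractional plasma volume (Vp) for blood perfusion and volume transfer coefficient between plasma and extravascular extracellular space (K^trans) for vascular permeability. Values given as mean±SEM; significance by unpaired Student's t-test.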

[3] = Phase I 3+3 dose escalation of RO4929097 with RT and temozolomide: toxicity; type: in vivo, human
[4] = tested on: Notch gene targets, angiogenesis and mesenchymal genes; experiment: RNA-Ampliseq gene expression profiling of matched and recurrent tumors; type: in vivo, human
Method in brief: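 RNA sequencing on FFPE tumor tissue. Samples were matched archival pre-treatment tissue and tissue resected after the initial 7 days of daily test compound. A further set was recurrent tumors resected at repeat surgery from patients kept on the test compound (with temozolomide) until the day of surgery (n=7).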

[5] = tested on: tumor cells proliferation (Ki-67); experiment: Ki-67 immunohistochemistry of matched pre- and post-treatment tumor tissue; type: in vivo, human
Method in brief: as §1

Hes1 = conditions: cited from earlier work
glioblastoma explants [6] = experiment: Organotypic tumor explants: Ki-67 immunofluorescent staining; type: cell-based, human; conditions: RO4929097 1 µM, 10 days in vitro; n=4
Method in brief: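 Fresh tumor tissue from patients resected on study was grown as 3-D organotypic explants. Established explants were treated with the test compound alone. Proliferation was read by Ki-67 immunofluorescent staining and counting of Ki-67+ nuclei before and after treatment (n=4). Mean±SEM; unpaired Student's t-test.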

Notch pathway components = type: in vivo, human; conditions: enhancing tissue compared to areas of intact BBB, after 7 days
Method in brief: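 After 7 days of daily test compound (last dose 2–3 h pre-resection), tumor was sampled separately from contrast-enhancing and non-enhancing regions, defined by intraoperative MRI. Notch pathway transcripts were quantified by real-time PCR, normalized to 18S (n=6). Mean±SEM; unpaired Student's t-tests.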

[7] = type: in vivo, human
[8] = Plasma pharmacokinetics of RO4929097; type: in vivo, human; conditions: 10, 15, 20 mg, with temozolomide 75mg/m2
Method in brief: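 Daily test compound at 10, 15 or 20 mg, combined with temozolomide 75 mg/m² and 150 mg/m². Plasma levels measured by HPLC-MS/MS. […] Reported as mean ±SD.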

GSC-like CD133+ cells = experiment: Organotypic tumor explants: FACS analysis of CD133+ cells; type: cell-based, human; conditions: RO4929097 alone; n=5
glioblastoma explants [9] = experiment: Organotypic tumor explants: CellTiter Glo Luminescent Assay; type: cell-based, human; conditions: triple combination RT+temozolomide+RO4929097; n=5
[10] = tested on: NICD-expressing vascular structures; experiment: NICD/CD31 immunohistochemistry of tumor blood vessels; type: in vivo, human
[11] = second surgery after prolonged course (mean 181 days)
[12] = after RO4929097, survival cut-off 14 months

CC(C)(C(=O)NCC(F)(F)C(F)(F)F)C(=O)N[C@@H]1C(=O)Nc2ccccc2-c2ccccc21 [RO4929097]
NICD-positive tumor cells after treatment [1]: 5.1 ± 1.3%
mean K^trans after treatment ([2]; baseline 0.05± 0.01): 0.03 ± 0.01 min⁻¹
mean Vp ratio after drug exposure ([2]; baseline 9.34± 2.4, p<0.05, 8 patients): 3.92± 0.9
QTc prolongation [3]: no significant QTc prolongation
treatment-related deaths [3]: no treatment-related deaths
recommended phase 2 dose (RP2D) ([3]; daily): 20 mg
mesenchymal-associated genes C/EBPB and STAT3 ([4]; after presurgical 7-day RO4929097 treatment phase): downregulated
expression of primary Notch gene targets Hes5, Hey1 and Hey2 ([4]; mostly recurrence group with prolonged therapy, not statistically significant): trend towards downregulation
angiogenesis markers PECAM (CD31), angiopoetins and VEGFA ([4]; recurrent tumors under prolonged RO4929097 therapy): upregulation
Ki-67, poor survival group ([5]; after 7 days of RO4929097, baseline 15.0 ± 2.3 %): 20.4 ± 2.2%
Ki-67, favorable survival subgroup ([5]; after 7 days of RO4929097, baseline 37.3 ± 10.7 %): 8.5 ± 3.2%
Ki-67 proliferation marker after treatment ([5]; after 7 days of RO treatment, before 27.7 ± 7.3 %, n=7): 13.6 ± 3.1%
concentration from which target genes (e.g. Hes1) are reduced dose-dependently (Hes1): ≥ 0.1 µM
proliferation (Ki-67 quantification) in explants (glioblastoma explants [6]): significant decrease in proliferation
Hes1 mRNA levels (Notch pathway components): remained unchanged
mRNA of Notch receptors (Notch 2, 3 and 4) (Notch pathway components): significant upregulation
mRNA of downstream effector Hes5 (Notch pathway components): suppression
mRNA of DLL1, DLL3 and Jag2 ligands (Notch pathway components; n=6): significant downregulation
tumor drug level, enhancing tissue ([7]; after 7 days of RO4929097, at surgery, disrupted BBB, mean ± SEM): 0.73 ± 0.13 µM
tumor drug level, non-enhancing tissue ([7]; after 7 days of RO4929097, at surgery, intact BBB, mean ± SEM): 0.33 ± 0.04 µM
drug level in non-enhancing tumor tissue, specimen M09 ([7]; repeat surgery, prolonged RO4929097 use, single specimen): ~ 1.3 µM
tumor drug concentration, enhancing areas [7, 11]: 0.77 ± 0.19 µM
tumor drug concentration, non-enhancing areas [7, 11]: 0.71 ± 0.24 µM
average tissue drug level, favorable survival group ([7]; tumor tissue, survival cut-off 14 months): 0.15 ± 0.03 µM
average tissue drug level, poor survival group ([7]; tumor tissue, survival cut-off 14 months, p=0.36 vs favorable): 0.19 ± 0.05 µM
mean Cmax and AUC24 for the initial dose [8]: increased as the dose was escalated
proportion of CD133+ cells in explants (GSC-like CD133+ cells): significant decrease
decrease in tumor cell viability compared to control untreated explants (glioblastoma explants [9]): ~60%
microvascular density ([10]; Pre vs Post vs PostPP): no significant change
NICD expression on vascular structures, better survival group [10, 12]: 22.5 ± 5.0%
NICD expression on vascular structures, poor survival group [10, 12]: 43.8 ± 9.0%
NICD-expressing vascular structures (Post) ([10]; at 7 days of RO4929097, Pre 67.6 ± 5.2 %, percent of total blood vessels): 30.0 ± 9.0%
NICD-expressing vascular structures (PostPP) ([10]; at recurrence after prolonged treatment, Pre 67.6 ± 5.2 %): 24.2 ± 5.2%
